According to PMC8473721 (Journal of Inflammation Research, 2021):

System: MCF-7 human breast tumor xenograft
Assay: In vivo anticancer activity in human breast tumor xenograft model
Parameters: species or system female nude (nu/nu) mice
Conditions: 10 mg/kg BW
Method in brief: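 Female nu/nu mice (6~7 weeks) were given about 1.5×10^7 MCF-7 cells subcutaneously in the dorsal back, in medium:Matrigel 1:1. Estradiol cyclopentyl propionate (100 µg/mouse) was given s.c. twice weekly. Once tumors reached ≥5 mm, mice were randomised, six per group, to 5 mg/kg BW test compound for 45 days, paclitaxel 10 mg/kg, or vehicle. Tumor size, BW and toxicity signs were recorded every 4 days.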

## CC(=O)O[C@H]1C(=O)[C@@]2(C)[C@H]([C@H](OC(=O)c3ccccc3)[C@]3(O)C[C@H](OC(=O)[C@H](O)[C@@H](NC(=O)c4ccccc4)c4ccccc4)C(C)=C1C3(C)C)[C@]1(OC(C)=O)CO[C@@H]1C[C@@H]2O [paclitaxel]
  tumor growth: significantly (p<0.001) inhibited tumor growth
